Experimental data reported in ChEMBL document CHEMBL5329183, “Naphthylthiazoles: a class of broad-spectrum antifungals” (RSC Med Chem, 2023).
Values after ≈ are worked out from the molar mass of the structure shown.

Legend:
[1] = Selectivity ratio of CC50 for cytotoxicity against African green monkey Vero cells to MIC for antifungal activity against Cryptococcus neoformans NR 48771; format: toxicity, cell-based
Lactobacillus gasseri = assay: Antibacterial activity against Lactobacillus gasseri HM400 assessed as inhibition of bacterial growth; format: toxicity, organism-based
Escherichia coli [2] = assay: Antibacterial activity against Escherichia coli JW55031 harboring tolC mutant assessed as inhibition of bacterial growth; format: functional
Cryptococcus neoformans [3] = assay: Antifungal activity against Cryptococcus neoformans NR 41299 assessed as inhibition of fungal growth incubated for 48 hrs by broth microdilution method; format: functional
Method in brief: (§1)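 Clinical isolate; CLSI broth microdilution over a range of concentrations (media listed: RPMI 1640, MOPS, YPD). MIC read as lowest concentration inhibiting growth by 50% after 48 h incubation at 35 °C.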

Candida parapsilosis = assay: Antifungal activity against Candida parapsilosis CAB 502638 assessed as inhibition of fungal growth incubated for 24 hrs by broth microdilution method; format: functional; conditions: Lodderomyces parapsilosis
Method in brief: (§2)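 Broth microdilution per CLSI guidelines against clinical isolates, incubated at 35 °C for 24 h (Candida, Aspergillus) or 48 h (Cryptococcus). MIC was the lowest concentration giving 50% growth inhibition.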

Pichia kudriavzevii = assay: Antifungal activity against Candida krusei CAB 396420 assessed as inhibition of fungal growth incubated for 24 hrs by broth microdilution method; format: functional; method in brief: as §2
[4] = Antifungal activity against Cryptococcus gattii NR 43213 assessed as inhibition of fungal growth incubated for 48 hrs by broth microdilution method; format: functional, Cryptococcus gattii VGI; method in brief: as §2
Candida albicans [5] = assay: Antifungal activity against Candida albicans ATCC 10231 assessed as inhibition of fungal growth incubated for 24 hrs by broth microdilution method; format: functional; method in brief: as §2
[6] = Antibacterial activity against Lactobacillus crispatus HM370 assessed as inhibition of bacterial growth; format: toxicity
[7] = Selectivity ratio of CC50 for cytotoxicity against human Caco-2 cells to MIC for antifungal activity against Cryptococcus neoformans NR 41299; format: toxicity, cell-based
[8] = Selectivity ratio of CC50 for cytotoxicity against African green monkey Vero cells to MIC for antifungal activity against Cryptococcus gattii NR 43209; format: toxicity, cell-based
[9] = Selectivity ratio of CC50 for cytotoxicity against human Caco-2 cells to MIC for antifungal activity against Cryptococcus gattii NR 43213; format: toxicity, cell-based
Cryptococcus neoformans [10] = assay: Antifungal activity against Cryptococcus neoformans NR 48771 assessed as inhibition of fungal growth incubated for 48 hrs by broth microdilution method; format: functional; method in brief: as §1
[11] = Selectivity ratio of CC50 for cytotoxicity against human Caco-2 cells to MIC for antifungal activity against Cryptococcus neoformans NR 48767; format: toxicity, cell-based
Candida albicans [12] = assay: Antifungal activity against wild type Candida albicans SC5314 assessed as inhibition of fungal growth; format: functional
[13] = Antifungal activity against Cryptococcus gattii NR 43210 assessed as inhibition of fungal growth incubated for 48 hrs by broth microdilution method; format: functional, Cryptococcus gattii VGI; method in brief: as §2
Cryptococcus neoformans [14] = assay: Antifungal activity against Cryptococcus neoformans NR 41300 assessed as inhibition of fungal growth incubated for 48 hrs by broth microdilution method; format: functional; method in brief: as §1
Clostridioides difficile = assay: Antibacterial activity against Clostridium difficile ATCC BAA1870 assessed as inhibition of bacterial growth; format: functional
[15] = Selectivity ratio of CC50 for cytotoxicity against African green monkey Vero cells to MIC for antifungal activity against Cryptococcus neoformans NR 41300; format: toxicity, cell-based
Cryptococcus neoformans [16] = assay: Antibiofilm activity against Cryptococcus neoformans NR 41300 assessed as inhibition of biofilm formation at 0.5xMIC measured after 48 hrs by crystal violet staining based analysis; format: functional
Method in brief: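 Overnight C. neoformans was washed twice in PBS and adjusted to 105 cells per mL in RPMI. Cells were exposed to compound at 0.5 × MIC for 48 h at 35 °C. Biofilm was rinsed, dried, stained with 0.1% crystal violet, and the dye extracted with glacial acetic acid; OD595 readout.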

Candida albicans [17] = assay: Antifungal activity against Candida albicans NR 29448 assessed as inhibition of fungal growth incubated for 24 hrs by broth microdilution method; format: functional
Method in brief: (§3)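 Clinical isolate; CLSI broth microdilution over a range of concentrations (media listed: RPMI 1640, MOPS, YPD). MIC taken as lowest concentration giving 50% growth inhibition after 24 h at 35 °C.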

Aspergillus fumigatus = assay: Antifungal activity against Aspergillus fumigatus NR 35303 assessed as inhibition of fungal growth incubated for 24 hrs by broth microdilution method; format: functional; method in brief: as §2
Nakaseomyces glabratus = assay: Antifungal activity against Candida glabrata ATCC 66032 assessed as inhibition of fungal growth incubated for 24 hrs by broth microdilution method; format: functional; method in brief: as §3
Escherichia coli [18] = assay: Antibacterial activity against wild type Escherichia coli BW25113 assessed as inhibition of bacterial growth; format: functional
J774 = assay: Cytotoxicity against mouse J774 cells assessed as reduction in cell viability at 64 ug/ml measured after 24 hrs by MTS assay; format: toxicity, cell-based; conditions: j774, 24 h, dose 64 µg/ml
Method in brief: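 J774 murine macrophages were grown in DMEM with 10% FBS and exposed to compounds for 24 h at 37 °C, 5% CO2. After 3 h with MTS, OD490 was read. Viability was expressed relative to DMSO-matched controls.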

[19] = Antibacterial activity against Lactobacillus casei HM334 assessed as inhibition of bacterial growth; format: toxicity; conditions: lacticaseibacillus casei
[20] = Selectivity ratio of CC50 for cytotoxicity against African green monkey Vero cells to MIC for antifungal activity against Cryptococcus neoformans NR 48767; format: toxicity, cell-based
[21] = Selectivity ratio of CC50 for cytotoxicity against human Caco-2 cells to MIC for antifungal activity against Cryptococcus neoformans NR 48773; format: toxicity, cell-based
Cryptococcus neoformans [22] = assay: Antifungal activity against Cryptococcus neoformans NR 48767 assessed as inhibition of fungal growth incubated for 48 hrs by broth microdilution method; format: functional; method in brief: as §1
[23] = Selectivity ratio of CC50 for cytotoxicity against human Caco-2 cells to MIC for antifungal activity against Cryptococcus neoformans NR 48771; format: toxicity, cell-based
[24] = Selectivity ratio of CC50 for cytotoxicity against African green monkey Vero cells to MIC for antifungal activity against Cryptococcus neoformans NR 41299; format: toxicity, cell-based
[25] = Selectivity ratio of CC50 for cytotoxicity against human Caco-2 cells to MIC for antifungal activity against Cryptococcus gattii NR 43210; format: toxicity, cell-based
[26] = Selectivity ratio of CC50 for cytotoxicity against African green monkey Vero cells to MIC for antifungal activity against Cryptococcus neoformans NR 41298; format: toxicity, cell-based
Vero = assay: Cytotoxicity against African green monkey Vero cells assessed as inhibition of cell viability at 128 ug/ml incubated for 2 hrs by MTS assay; format: toxicity, cell-based; conditions: chlorocebus sabaeus, dose 128 µg/ml
Method in brief: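 Vero cells were grown in MEM with 10% FBS, 1 mM sodium pyruvate and penicillin–streptomycin, then exposed to compounds for 2 h at 37 °C, 5% CO2, in triplicate. MTS was added for 3 h and OD490 read. Viability was expressed as % of DMSO-matched controls (mean ± SD).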

[27] = Selectivity ratio of CC50 for cytotoxicity against African green monkey Vero cells to MIC for antifungal activity against Cryptococcus neoformans NR 48770; format: toxicity, cell-based
[28] = Apparent permeability of the compound measured after 4 hrs by PAMPA assay; format: ADME
Method in brief: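 PAMPA: compound was placed in pH 6.5 donor buffer across a lipid-pretreated PVDF filter from pH 7.4 acceptor buffer, and incubated 4 h at ambient temperature. Donor and acceptor amounts at start and end were measured by UV absorbance to give apparent permeability.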

Row | Compound | selectivity ratio [1] | MIC (Lactobacillus gasseri) [µg/mL] | MIC (Escherichia coli [2]) [µg/mL] | MIC (Cryptococcus neoformans [3]) [µg/mL] | MIC (Candida parapsilosis) [µg/mL] | MIC (Pichia kudriavzevii) [µg/mL] | MIC [4] [µg/mL] | MIC (Candida albicans [5]) [µg/mL] | MIC [6] [µg/mL] | selectivity ratio [7] | selectivity ratio [8] | selectivity ratio [9] | MIC (Cryptococcus neoformans [10]) [µg/mL] | selectivity ratio [11] | MIC (Candida albicans [12]) [µg/mL] | MIC [13] [µg/mL] | MIC (Cryptococcus neoformans [14]) [µg/mL] | MIC (Clostridioides difficile) [µg/mL] | selectivity ratio [15] | growth inhibition (GI) (Cryptococcus neoformans [16]) [%] | also measured
1 | Cc1nc(-c2ccc3ccccc3c2)sc1-c1nnc(N[C@@H]2CCCC[C@H]2N)o1 (relative stereo) | 64 | > 128 | > 64 | 1 (≈ 2.47 µM) | 1 (≈ 2.47 µM) | 1 (≈ 2.47 µM) | 2 (≈ 4.93 µM) | 4 (≈ 9.86 µM) | > 128 | 64 | 64 | 64 | 1 (≈ 2.47 µM) | 64 | 1 (≈ 2.47 µM) | 1 (≈ 2.47 µM) | 1 (≈ 2.47 µM) | 32 (≈ 78.9 µM) | 64 | ~56 | MIC (Candida albicans [17]): 4 µg/mL (≈ 9.86 µM); MIC (Aspergillus fumigatus): 4 µg/mL (≈ 9.86 µM); MIC (Nakaseomyces glabratus): 1 µg/mL (≈ 2.47 µM); MIC (Escherichia coli [18]): > 64 µg/mL; Activity (J774): Non-Toxic; MIC [19]: > 128 µg/mL; selectivity ratio [20]: 64; selectivity ratio [21]: 64; MIC (Cryptococcus neoformans [22]): 2 µg/mL (≈ 4.93 µM); selectivity ratio [23]: 64; selectivity ratio [24]: 64; selectivity ratio [25]: 64; selectivity ratio [26]: 64; Activity (Vero): Non-Toxic; selectivity ratio [27]: 64; Papp at 4 h [28]: 57.7 ×10⁻⁶ cm/s
2 | Cc1nc(-c2ccc3ccccc3c2)sc1-c1nnc(N[C@@H]2CCCC[C@@H]2N)o1 (relative stereo) | 64 | > 128 | > 64 | 2 (≈ 4.93 µM) | 1 (≈ 2.47 µM) | 1 (≈ 2.47 µM) | 2 (≈ 4.93 µM) | 4 (≈ 9.86 µM) | > 128 | 64 | 64 | 64 | 2 (≈ 4.93 µM) | 64 | 1 (≈ 2.47 µM) | 1 (≈ 2.47 µM) | 1 (≈ 2.47 µM) | 64 (≈ 158 µM) | 64 | ~53 | MIC (Candida albicans [17]): 4 µg/mL (≈ 9.86 µM); MIC (Aspergillus fumigatus): 8 µg/mL (≈ 19.7 µM); MIC (Nakaseomyces glabratus): 1 µg/mL (≈ 2.47 µM); MIC (Escherichia coli [18]): > 64 µg/mL; Activity (J774): Non-Toxic; MIC [19]: 128 µg/mL (≈ 316 µM); selectivity ratio [20]: 64; selectivity ratio [21]: 64; MIC (Cryptococcus neoformans [22]): 2 µg/mL (≈ 4.93 µM); selectivity ratio [23]: 64; selectivity ratio [24]: 64; selectivity ratio [25]: 64; selectivity ratio [26]: 64; Activity (Vero): Non-Toxic; selectivity ratio [27]: 64; Papp at 4 h [28]: 26.3 ×10⁻⁶ cm/s
